Measurements collected from several papers.
Lines come from different studies, so protocols differ. pIC50: −log10 of the molar value. ≈ marks a conversion by molar mass, not a printed value.

The viability of `COc1ccccc1NC(=O)/C=C/c1ccc2c(c1)C=CC(C)(C)O2` is reported as 83% (rat Primary cortical neuron; cell growth or viability, MTT; 1 µM, 12 h).
The inhibition of `Nc1ncnc2c([C@@H]3N[C@H](CO)[C@@H](O)[C@H]3O)c[nH]c12` is reported as 9.8% (Japanese encephalitis virus; viral replication, inhibitor; Vero 76; 9.5 µM).
For `COc1ccc(NC(=O)/C=C/c2ccc3c(c2)C=CC(C)(C)O3)cc1`, the viability was 87% (rat Primary cortical neuron; cell growth or viability, MTT; 1 µM, 12 h).
The pIC50 of `COc1cc2c(cc1O)CCN[C@]21CS[C@@H]2c3c(OC(C)=O)c(C)c4c(c3[C@H](COC1=O)N1[C@@H]2[C@H]2c3c(cc(C)c(OC)c3O)C[C@@H]([C@@H]1C#N)N2C)OCO4` is reported as 6.60 (Human coronavirus 229E; viral replication; Calu-3).
The MIC of `CCCCCC/C=C\CCCCCCCCCC(=O)CP(=O)(O)O` is reported as 12.5 µg/mL (≈ 34.7 µM) (Enterococcus faecalis; microbial growth; ATCC33186).
The pIC50 of `CC(C)C[C@H](NC(=O)[C@@H](NC(=O)N[C@@H](Cc1ccccc1)C(=O)O)[C@@H]1CCN=C(N)N1)C(=O)N[C@H](C=O)Cc1ccccc1` is reported as 4.62 (Human coronavirus 229E; viral replication; Huh7.5).
The inhibition of `Cc1cccc(CSc2nccc(OCCOc3cc(=O)oc4ccccc34)n2)c1` is reported as 38.1% (Human coronavirus 229E; cytopathic effect; A549; 12.5 µM).
The MIC of `C=CCCCCCCCCC(=O)C(F)(F)P(=O)(O)O` is reported as > 200 µg/mL (Enterococcus faecalis; microbial growth; ATCC33186).
`CCOC(=O)C1=C[C@@H](OC(CC)CC)[C@H](NC(C)=O)[C@@H](N)C1` gave a pIC50 of 5.12 (Human coronavirus 229E; viral replication; A549).
`NC(=O)c1ncn([C@@H]2O[C@H](CO)[C@@H](O)[C@H]2O)n1` has a pIC50 of 4.60 (Human coronavirus 229E; viral replication; Huh7.5).
`O=c1cc(OCCCOc2ccnc(SCc3ccc(F)cc3)n2)c2cc(F)ccc2o1` has an inhibition of 65.8% (Human coronavirus 229E; cytopathic effect; A549; 25 µM).
With `CCCCCCCC/C=C\CCCCCCCCNC(=O)CP(=O)(O)O` the MIC was 50 µg/mL (≈ 128 µM) (Enterococcus faecalis; microbial growth; ATCC33186).
The pIC50 of `O=C(Cc1ccc2ccccc2c1)N[C@@H](Cc1ccccc1)C(=O)N[C@H](Cc1ccccc1)C(=O)N[C@@H](Cc1ccc(OP(=O)(O)O)cc1)C(=O)O` is reported as < 3.30 (HeLa; cell growth or viability, MTT; 48 h).
With `O=C(CCCCC1CCCCC1)CP(=O)(O)O` the MIC was > 200 µg/mL (Enterococcus faecalis; microbial growth; ATCC33186).
For `CCC(CC)COC(=O)[C@H](C)N[P@](=O)(OC[C@H]1O[C@@](C#N)(c2ccc3c(N)ncnn23)[C@H](O)[C@@H]1O)Oc1ccccc1`, the pIC50 was 6.96 (Human coronavirus 229E; viral replication; Calu-3).
For `CC1(C)C=Cc2cc(C(CC(=O)Nc3ccccc3)Nc3ccccc3)ccc2O1` (centres unmarked), the viability was > 80% (rat Primary cortical neuron; cell growth or viability, MTT; 1 µM, 12 h).
For `O=C(CCCCC1CCCCC1)NP(=O)(O)O`, the MIC was > 200 µg/mL (Enterococcus faecalis; microbial growth; ATCC33186).
